Legend:
[1] = Cellular uptake in human U87MG cell nucleus incubated for 1 hr followed by compound wash out measured after 24 hrs by gamma counting; assay type: ADME, cell-based; conditions: u-87mg atcc
Procedure, shortened: (§1)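 U-87 MG cells treated 1 h with 125I-labelled diastereomers, fractionated either immediately or after 24 h in fresh nonradioactive medium; 125I counted in cytoplasm, soluble nuclear fraction and DNA.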

[2] = Chemical stability of the compound in phosphate buffer at pH 7.3; assay type: physicochemical
[3] = Cellular uptake in human U87MG DNA incubated for 1 hr followed by compound wash out measured after 24 hrs by gamma counting; assay type: ADME, cell-based; conditions: u-87mg atcc; procedure, shortened: as §1
[4] = Half life of the compound in phosphate buffer at pH 7.3; assay type: physicochemical
[5] = Cellular uptake in human U87MG cell cytoplasm incubated for 1 hr followed by compound wash out measured after 24 hrs by gamma counting; assay type: ADME, cell-based; conditions: u-87mg atcc; procedure, shortened: as §1
OVCAR-3 [6] = experiment: Cellular uptake in human OVCAR3 cells at 16.7 +/- 1.2 kBq/mL after 3 hrs by gamma counting; assay type: ADME, cell-based; conditions: ovcar-3, 3 h
Procedure, shortened: (§2)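 Time-course uptake of resolved 125I-labelled diastereomers in LS 174T (colorectal) or OVCAR-3 (ovarian) cells at the stated radioactive concentration; cell-associated radioactivity counted at each time point; mean and std dev, n = 3 per time.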

[7] = Cellular uptake in human LS 174T cells at 13.6 +/- 0.4 kBq/mL after 3 hrs by gamma counting; assay type: ADME, cell-based; conditions: ls174t; procedure, shortened: as §2
[8] = Cellular uptake in human LS 174T cells at 35.1 +/- 0.3 kBq/mL after 6 hrs by gamma counting; assay type: ADME, cell-based; conditions: ls174t
Procedure, shortened: (§3)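 Time-course uptake in LS 174T or OVCAR-3 cells at 35.1±0.3 kBq/mL, continued to 6 h; cell-associated 125I counted; mean and std dev, n = 3 per time.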

[9] = Cellular uptake in human LS 174T cells at 35.1 +/- 0.3 kBq/mL after 3 hrs by gamma counting; assay type: ADME, cell-based; conditions: ls174t; procedure, shortened: as §2
OVCAR-3 [10] = experiment: Cellular uptake in human OVCAR3 cells at 35.1 +/- 0.3 kBq/mL after 6 hrs by gamma counting; assay type: ADME, cell-based; conditions: ovcar-3, 6 h; procedure, shortened: as §3
OVCAR-3 [11] = experiment: Cellular uptake in human OVCAR3 cells at 35.1 +/- 0.3 kBq/mL after 3 hrs by gamma counting; assay type: ADME, cell-based; conditions: ovcar-3, 3 h; procedure, shortened: as §2
[12] = Cellular uptake in human LS 174T cells by gamma counting; assay type: ADME, cell-based; conditions: ls174t
[13] = Cellular uptake in human OVCAR3 cell cytoplasm assessed as per 10^3 cells after 1 hr by gamma counting; assay type: ADME, cell-based; conditions: ovcar-3, 1 h, 1 h
Procedure, shortened: (§4)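 OVCAR-3 cells incubated 1 h with 55.5 (0.04) kBq/mL 125I-labelled agent (diastereomer mixtures or resolved slow isomers); fractionated either immediately or after 24 h further growth in fresh nonradioactive medium; 125I in cytoplasm and nucleus counted as cpm/10^3 cells with std dev.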

[14] = Cellular uptake in human OVCAR3 cell nucleus assessed as per 10^3 cells after 1 hr by gamma counting; assay type: ADME, cell-based; conditions: ovcar-3, 1 h, 1 h; procedure, shortened: as §4
[15] = Cellular uptake in human OVCAR3 cell nucleus assessed as per 10^3 cells after 24 hrs by gamma counting; assay type: ADME, cell-based; conditions: ovcar-3, 24 h, 24 h; procedure, shortened: as §4
[16] = Cellular uptake in human OVCAR3 cell cytoplasm assessed as per 10^3 cells after 24 hrs by gamma counting; assay type: ADME, cell-based; conditions: ovcar-3, 24 h, 24 h; procedure, shortened: as §4
[17] = Cellular uptake in human LS 174T cells at 17.5 +/- 0.3 kBq/mL after 3 hrs by gamma counting; assay type: ADME, cell-based; conditions: ls174t; procedure, shortened: as §2
[18] = Cellular uptake in human U87MG cells by gamma counting; assay type: ADME, cell-based; conditions: u-87mg atcc
OVCAR-3 [19] = experiment: Cellular uptake in human OVCAR3 cells after 3 hrs by gamma counting; assay type: ADME, cell-based; conditions: ovcar-3, 3 h
Procedure, shortened: (§5)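 Concentration-dependent uptake: LS 174T or OVCAR-3 cells exposed to increasing concentrations of 125I-labelled diastereomers for 3 h; 131IUdR added to the medium as internal standard of proliferation; saturable uptake fitted to give Bmax as molecules/cell.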

[20] = Cytotoxicity against human LS 174T cells assessed as colony formation at 114.5 kBq/mL incubated for 4 hrs measured after 21 days by clonogenic assay; assay type: functional, LS174T
Procedure, shortened: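 LS 174T cells exposed 4 h to 114.5 kBq/mL 125I agent, cultured 24 h in nonradioactive medium, then harvested and plated; colonies counted after 21 days; surviving fraction = treated colonies / untreated control colonies.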

OVCAR-3 [21] = experiment: Cellular uptake in human OVCAR3 cells at 46.9 +/- 1.1 kBq/mL after 90 mins by gamma counting; assay type: ADME, cell-based; conditions: ovcar-3, 1.5 h; procedure, shortened: as §2
OVCAR-3 [22] = experiment: Cellular uptake in human OVCAR3 cells at 46.9 +/- 1.1 kBq/mL up to 90 mins by gamma counting; assay type: ADME, cell-based; conditions: ovcar-3, 1.5 h; procedure, shortened: as §2
[23] = Cellular uptake in human LS 174T cells after 3 hrs by gamma counting; assay type: ADME, cell-based; conditions: ls174t; procedure, shortened: as §5
[24] = Cellular uptake in human LS 174T cells at 46.9 +/- 1.1 kBq/mL up to 90 mins by gamma counting; assay type: ADME, cell-based; conditions: ls174t, 1.5 h; procedure, shortened: as §2
[25] = Cellular uptake in human LS 174T cells at 46.9 +/- 1.1 kBq/mL after 90 mins by gamma counting; assay type: ADME, cell-based; conditions: ls174t, 1.5 h; procedure, shortened: as §2
Cholinesterase = Cholinesterase (Homo sapiens, UniProt P06276); experiment: Inhibition of human BChE after 24 hrs by microplate reader method
Sequence of Cholinesterase (P06276 whole entry): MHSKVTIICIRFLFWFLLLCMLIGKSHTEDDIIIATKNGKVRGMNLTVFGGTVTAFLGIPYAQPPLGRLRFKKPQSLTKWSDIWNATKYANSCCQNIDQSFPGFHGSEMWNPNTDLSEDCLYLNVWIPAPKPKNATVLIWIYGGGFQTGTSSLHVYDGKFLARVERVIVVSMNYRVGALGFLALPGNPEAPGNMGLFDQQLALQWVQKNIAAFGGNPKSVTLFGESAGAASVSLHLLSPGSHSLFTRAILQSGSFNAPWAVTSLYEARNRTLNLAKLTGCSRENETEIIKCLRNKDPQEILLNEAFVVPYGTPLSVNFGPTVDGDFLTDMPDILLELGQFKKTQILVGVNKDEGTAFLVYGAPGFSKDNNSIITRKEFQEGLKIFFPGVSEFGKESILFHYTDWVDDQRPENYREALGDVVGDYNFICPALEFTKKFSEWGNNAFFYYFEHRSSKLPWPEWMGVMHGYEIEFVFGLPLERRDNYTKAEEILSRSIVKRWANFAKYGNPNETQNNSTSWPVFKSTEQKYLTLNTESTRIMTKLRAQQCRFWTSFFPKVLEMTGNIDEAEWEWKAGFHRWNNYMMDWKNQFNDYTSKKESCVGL

With `CC(C)(C)c1cc(C(C)(C)C)c2c(c1F)COP(=O)(OC[C@H]1O[C@@H](n3cc([125I])c(=O)[nH]c3=O)C[C@@H]1F)O2` (stereo in doubt; form 1) the Drug uptake [1] was “Active”, the K [2] was 3.01 ×10⁻⁴ /min and the Drug uptake [3] was “Active”. The t1/2 [4] was 38.5 h and the Drug uptake [5] was “Active”.

In the case of `CC(C)(C)c1cc(C(C)(C)C)c2c(c1F)COP(=O)(OC[C@H]1O[C@@H](n3cc([125I])c(=O)[nH]c3=O)C[C@@H]1O)O2` (some centres not stated), the Drug uptake (OVCAR-3 [6]) is reported as “Active” and the Drug uptake [7] is reported as “Active”.

In the case of `Cc1cccc2c1OP(=O)(OC[C@H]1O[C@@H](n3cc([125I])c(=O)[nH]c3=O)C[C@@H]1O)OC2` (stereo in doubt; form 1), the K [2] is reported as 5.44 ×10⁻⁴ /min, the t1/2 [4] is reported as 21.2 h and the Drug uptake [8] is reported as “Active”. The Drug uptake [9] was “Active”, the Drug uptake (OVCAR-3 [10]) was “Active” and the Drug uptake (OVCAR-3 [11]) was “Active”. The Drug uptake [12] was “Active”.

Compound `CC(C)(C)c1cc(C(C)(C)C)c2c(c1F)COP(=O)(OC[C@H]1O[C@@H](n3cc([125I])c(=O)[nH]c3=O)C[C@@H]1O)O2` (stereo in doubt) has a Drug uptake [13] of 87.3 cpm, a Drug uptake [14] of 7.8 cpm and a Drug uptake [15] of 91.6 cpm. For the same compound, the Drug uptake [16] was 2.8 cpm and the Drug uptake [17] was “Active”.

In the case of `O=c1[nH]c(=O)n([C@H]2C[C@H](O)[C@@H](COP3(=O)OCc4ccccc4O3)O2)cc1[125I]` (stereo in doubt; form 1), the Drug uptake [18] is reported as “Dose-dependent effect”, the K [2] is reported as 2.25 ×10⁻³ /min and the Drug uptake (OVCAR-3 [19]) is reported as “Dose-dependent effect”. For the same compound, the Activity [20] was 60%, the t1/2 [4] was 5.1 h and the Drug uptake (OVCAR-3 [21]) was “Active”. The Drug uptake (OVCAR-3 [22]) was “Active”, the Drug uptake [23] was “Dose-dependent effect” and the Drug uptake [24] was “Active”. For the same compound, the Drug uptake [25] was “Active”.

In the case of `CC(C)(C)c1cc(C(C)(C)C)c2c(c1F)COP(=O)(O[C@H]1C[C@H](n3cc(I)c(=O)[nH]c3=O)O[C@@H]1CO)O2` (stereo in doubt; form 2), the IC50 (Cholinesterase) is reported as over 3 mM, the K [2] is reported as 6.67 ×10⁻⁴ /min and the t1/2 [4] is reported as 17.3 h.
